The source of these data is ChEMBL document CHEMBL1156912, “Subtlety of the structure-affinity and structure-efficacy relationships around a nonpeptide oxytocin receptor agonist” (J Med Chem, 2010).

SMILES strings stand for the structures. Activity calls are given as the source filed them. The rule behind the calls is not given here.

For assay [1], the target named is T1, Oxytocin receptor (Homo sapiens, UniProt P30559).
T1 sequence (P30559 whole entry): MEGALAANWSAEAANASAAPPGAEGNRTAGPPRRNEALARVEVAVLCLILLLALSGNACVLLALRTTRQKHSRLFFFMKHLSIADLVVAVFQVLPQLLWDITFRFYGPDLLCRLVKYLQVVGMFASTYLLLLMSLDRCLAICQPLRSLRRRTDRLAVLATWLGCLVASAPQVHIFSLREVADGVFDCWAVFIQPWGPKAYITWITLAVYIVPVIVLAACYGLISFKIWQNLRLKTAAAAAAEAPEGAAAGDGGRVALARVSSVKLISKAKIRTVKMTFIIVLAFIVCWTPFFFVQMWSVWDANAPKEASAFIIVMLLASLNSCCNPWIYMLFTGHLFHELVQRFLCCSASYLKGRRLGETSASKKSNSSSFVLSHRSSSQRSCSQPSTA
In words: Displacement of [3H]AVP from human oxytocin receptor expressed in CHO cells. To be noted: read-out: Ki. It is filed as cell-based. In a few lines:
(§1)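 Membranes came from CHO cells stably expressing the human receptor; OT-R and V1a-R cells were treated overnight with 5 mM butyrate. Membrane protein was 10–15 μg (OT, V1a) or 5 μg (V2), incubated 30 min at 30 °C in 50 mM Tris-HCl, 5 mM MgCl2, 1 mg/mL BSA, pH 7.4, with 1–2 nM [3H]AVP and competitor 0.1 pM–100 μM. Nonspecific binding: 10 μM AVP. Filtration, then Ki via Cheng–Prusoff. Mean ± SEM of ≥3 experiments in triplicate.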
Background: Displacement assays read how much labelled ligand stays bound in the presence of the test substance.

Assay [2] deals with T2, Oxytocin receptor (Homo sapiens) (UniProt P30559).
T2 sequence (whole entry): T1 sequence (P30559 whole entry)
In words: Activity at human oxytocin receptor expressed in CHO cells assessed as inhibition of agonist-induced inositol phosphate accumulation at 10 uM. Further details: scale not given: the % may be the effect or the level left. It is filed as functional, cell-based.

Assay [3] has as its target T3, Vasopressin V1a receptor (Homo sapiens, UniProt P37288). Description: Displacement of [3H]AVP from human vasopressin V1a receptor expressed in CHO cells. To be noted: read-out: Ki. Format: cell-based. In a few lines: as §1
Target sequence in this assay (P37288 whole entry): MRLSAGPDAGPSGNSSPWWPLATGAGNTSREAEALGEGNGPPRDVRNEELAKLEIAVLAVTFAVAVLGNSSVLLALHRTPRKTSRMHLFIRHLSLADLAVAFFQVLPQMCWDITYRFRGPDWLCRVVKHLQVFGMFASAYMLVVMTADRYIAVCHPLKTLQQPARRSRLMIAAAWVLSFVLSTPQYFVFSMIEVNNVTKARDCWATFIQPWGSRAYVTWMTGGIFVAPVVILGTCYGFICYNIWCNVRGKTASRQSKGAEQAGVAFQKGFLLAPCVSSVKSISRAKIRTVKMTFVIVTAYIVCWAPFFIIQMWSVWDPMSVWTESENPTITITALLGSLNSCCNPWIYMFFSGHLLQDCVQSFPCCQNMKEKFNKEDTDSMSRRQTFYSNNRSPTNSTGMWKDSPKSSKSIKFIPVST
Assay [4] concerns the target T4, Vasopressin V2 receptor (Homo sapiens, UniProt P30518). Description: Displacement of [3H]AVP from human vasopressin V2 receptor expressed in CHO cells. Format: cell-based. The conditions noted are these: read-out: Ki. In a few lines:
as §1

Assay [5] addresses T4, Vasopressin V2 receptor. Description: Activity at human vasopressin V2 receptor expressed in CHO cells assessed as inhibition of agonist-induced cAMP accumulation at 10 uM. Format: functional, cell-based. Details: Activity: scale not given: the % may be the effect or the level left. For orientation: Cyclic AMP is a second messenger, typically raised through Gs and lowered through Gi signalling.

In assay [6] the target is T3, Vasopressin V1a receptor. In words: Activity at human vasopressin V1a receptor expressed in CHO cells assessed as inositol phosphate accumulation up to 100 uM. Format: functional, cell-based. The gist of the method:
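Human V1a-expressing CHO cells, 80000 cells/well, exposed to ligand for 30 min at 37 °C. IP1 was measured by HTRF IP-One. EC50 (K_act) from the dose–response curve. Emax is relative to the 1 μM AVP maximum. Weak responses are reported as % of AVP maximum at 1 μM ligand.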
Target sequence in this assay (P37288 whole entry, looked up): as the sequence (P37288 whole entry) above

The target in assay [7] is T4, Vasopressin V2 receptor. In words: Activity at human vasopressin V2 receptor expressed in CHO cells assessed as cAMP accumulation up to 100 uM. It is filed as functional, cell-based. In a few lines:
(§2)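 V2-R agonism in CHO cells at 1000 cells/well, stimulated 30 min at 37 °C in D-MEM containing 0.1 mM Ro-20-1724 and 1 mg/mL BSA. cAMP was read by cAMP dynamic 2 HTRF. K_act from the sigmoidal fit. Emax is % of the 0.1 μM AVP response. Single-concentration values are % of AVP maximum.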

Assay [8] deals with T3, Vasopressin V1a receptor. Description: Activity at human vasopressin V1a receptor expressed in CHO cells assessed as inhibition of agonist-induced inositol phosphate accumulation at 10 uM. Format: functional, cell-based. Details: scale not given: the % may be the effect or the level left. In a few lines: (§3)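 Human V1a receptor in stably transfected CHO cells, seeded at 80000 cells/well overnight. Cells were preincubated 10 min at 37 °C with ligand (10 fM–100 μM, ≤1% final DMSO), then challenged with 2 nM AVP for 30 min. IP1 was read by IP-One HTRF. K_inact was derived by Cheng–Prusoff-type correction using AVP K_act 1.20 nM. Fixed-concentration lines are % inhibition, n = 2.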
Target sequence in this assay (P37288 whole entry, looked up): as the sequence (P37288 whole entry) above

For assay [9], the target named is T3, Vasopressin V1a receptor. Description: Activity at human vasopressin V1a receptor expressed in CHO cells assessed as inhibition of agonist-induced inositol phosphate accumulation at 100 uM. Format: functional, cell-based. Details: scale not given: the % may be the effect or the level left. The gist of the method:
as §3
Target sequence in this assay (P37288 whole entry, looked up): as the sequence (P37288 whole entry) above

The target of assay [10] is T4, Vasopressin V2 receptor. Description: Activity at human vasopressin V2 receptor expressed in CHO cells assessed as inhibition of agonist-induced cAMP accumulation at 100 uM. Further details: scale not given: the % may be the effect or the level left. It is filed as functional, cell-based.
For assay [11], the target named is T4, Vasopressin V2 receptor. Description: Activity at human vasopressin V2 receptor expressed in CHO cells assessed as cAMP accumulation at 10 uM. Format: functional, cell-based. The gist of the method:
as §2

T4 sequence (P30518 whole entry): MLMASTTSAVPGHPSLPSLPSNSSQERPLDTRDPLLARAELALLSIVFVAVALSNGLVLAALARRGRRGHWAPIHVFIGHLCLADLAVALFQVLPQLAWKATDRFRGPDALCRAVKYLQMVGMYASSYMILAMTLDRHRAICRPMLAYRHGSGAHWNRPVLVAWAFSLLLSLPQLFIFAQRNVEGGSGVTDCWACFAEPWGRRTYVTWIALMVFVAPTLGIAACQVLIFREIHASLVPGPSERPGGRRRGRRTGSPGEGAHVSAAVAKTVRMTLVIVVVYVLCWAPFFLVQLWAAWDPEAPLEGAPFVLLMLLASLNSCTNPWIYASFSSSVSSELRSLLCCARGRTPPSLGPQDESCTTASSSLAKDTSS

In general, Ki refers to a dissociation constant, usually derived from enzyme kinetics or from competition with a known ligand. Turning to `CN1CCCN(C(=S)[C@@H]2CCCN2C(=O)NCc2ccc(C(=O)N3Cc4cccn4Cc4ccccc43)c(Cl)c2)CC1`, the Ki in [1], in assay [3] and in assay [4] was greater than 5 µM each time. For the same compound, the Activity in assay [2] came to 17%; in assay [5] it was 25%; in [8] it was 7%; in assay [9], 92%; in assay [10], 94%; in assay [11] it was 13%. Also, the result in assay [6] and in assay [7] was inactive.
